≈ marks a conversion by molar mass, not a printed value.
Columns and labels:
[1] = system: Escherichia coli; test: In vitro antibacterial activity against Escherichia coli; assay type: functional
How it was run: (§1)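 Broth microdilution MIC per NCCLS guidelines; strains from in-house collection (ATCC and hospital isolates) stored at -80 °C; E. coli tested as permeable outer-membrane mutant DC2. MIC taken as lowest concentration preventing visible growth after 18 to 24 h at 37 °C.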

[2] = system: Haemophilus influenzae; test: In vitro antibacterial activity against Haemophilus influenzae 11; assay type: functional; how it was run: as §1
[3] = system: Moraxella catarrhalis; test: In vitro antibacterial activity against Moraxella catarrhalis RA21; assay type: functional; how it was run: as §1
[4] = molecular target: T1, Peptide deformylase (Escherichia coli, UniProt Q9JN24); test: Inhibition of the isolated native Escherichia coli peptide deformylase (PDF)
T1 sequence (Q9JN24 whole entry): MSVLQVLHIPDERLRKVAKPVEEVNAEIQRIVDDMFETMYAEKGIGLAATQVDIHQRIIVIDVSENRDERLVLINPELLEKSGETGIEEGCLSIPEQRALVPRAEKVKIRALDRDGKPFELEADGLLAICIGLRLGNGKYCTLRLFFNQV

[5] = molecular target: Collagenase 3 (Homo sapiens, UniProt P45452); test: Inhibition of Collagenase-3, matrix metalloprotease-13 (MMP-13).
[6] = molecular target: Neprilysin (Homo sapiens, UniProt P08473); test: Inhibition against neutral endopeptidase
Neprilysin, sequence (P08473 whole entry): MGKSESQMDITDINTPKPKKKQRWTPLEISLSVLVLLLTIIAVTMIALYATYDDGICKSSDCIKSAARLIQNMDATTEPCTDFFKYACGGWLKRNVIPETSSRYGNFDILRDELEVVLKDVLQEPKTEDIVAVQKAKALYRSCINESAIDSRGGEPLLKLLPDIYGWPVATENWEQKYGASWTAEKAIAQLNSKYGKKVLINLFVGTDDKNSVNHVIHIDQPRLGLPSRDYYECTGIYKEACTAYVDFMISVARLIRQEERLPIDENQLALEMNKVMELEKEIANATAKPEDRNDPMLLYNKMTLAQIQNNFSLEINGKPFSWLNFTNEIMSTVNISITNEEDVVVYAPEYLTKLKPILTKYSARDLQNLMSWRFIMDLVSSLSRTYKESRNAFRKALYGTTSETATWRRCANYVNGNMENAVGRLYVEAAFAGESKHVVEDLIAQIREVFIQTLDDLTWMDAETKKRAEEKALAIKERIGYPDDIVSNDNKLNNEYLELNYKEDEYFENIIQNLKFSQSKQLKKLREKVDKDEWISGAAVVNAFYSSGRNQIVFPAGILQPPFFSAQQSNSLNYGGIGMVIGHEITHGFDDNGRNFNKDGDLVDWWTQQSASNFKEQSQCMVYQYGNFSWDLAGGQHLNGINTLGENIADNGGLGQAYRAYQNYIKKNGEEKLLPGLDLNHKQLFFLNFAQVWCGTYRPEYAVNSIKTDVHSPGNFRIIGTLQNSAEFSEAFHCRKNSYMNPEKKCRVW

[7] = molecular target: Angiotensin-converting enzyme (Homo sapiens, UniProt P12821); test: Inhibition against angiotensin I converting enzyme
Angiotensin-converting enzyme, sequence (P12821 whole entry): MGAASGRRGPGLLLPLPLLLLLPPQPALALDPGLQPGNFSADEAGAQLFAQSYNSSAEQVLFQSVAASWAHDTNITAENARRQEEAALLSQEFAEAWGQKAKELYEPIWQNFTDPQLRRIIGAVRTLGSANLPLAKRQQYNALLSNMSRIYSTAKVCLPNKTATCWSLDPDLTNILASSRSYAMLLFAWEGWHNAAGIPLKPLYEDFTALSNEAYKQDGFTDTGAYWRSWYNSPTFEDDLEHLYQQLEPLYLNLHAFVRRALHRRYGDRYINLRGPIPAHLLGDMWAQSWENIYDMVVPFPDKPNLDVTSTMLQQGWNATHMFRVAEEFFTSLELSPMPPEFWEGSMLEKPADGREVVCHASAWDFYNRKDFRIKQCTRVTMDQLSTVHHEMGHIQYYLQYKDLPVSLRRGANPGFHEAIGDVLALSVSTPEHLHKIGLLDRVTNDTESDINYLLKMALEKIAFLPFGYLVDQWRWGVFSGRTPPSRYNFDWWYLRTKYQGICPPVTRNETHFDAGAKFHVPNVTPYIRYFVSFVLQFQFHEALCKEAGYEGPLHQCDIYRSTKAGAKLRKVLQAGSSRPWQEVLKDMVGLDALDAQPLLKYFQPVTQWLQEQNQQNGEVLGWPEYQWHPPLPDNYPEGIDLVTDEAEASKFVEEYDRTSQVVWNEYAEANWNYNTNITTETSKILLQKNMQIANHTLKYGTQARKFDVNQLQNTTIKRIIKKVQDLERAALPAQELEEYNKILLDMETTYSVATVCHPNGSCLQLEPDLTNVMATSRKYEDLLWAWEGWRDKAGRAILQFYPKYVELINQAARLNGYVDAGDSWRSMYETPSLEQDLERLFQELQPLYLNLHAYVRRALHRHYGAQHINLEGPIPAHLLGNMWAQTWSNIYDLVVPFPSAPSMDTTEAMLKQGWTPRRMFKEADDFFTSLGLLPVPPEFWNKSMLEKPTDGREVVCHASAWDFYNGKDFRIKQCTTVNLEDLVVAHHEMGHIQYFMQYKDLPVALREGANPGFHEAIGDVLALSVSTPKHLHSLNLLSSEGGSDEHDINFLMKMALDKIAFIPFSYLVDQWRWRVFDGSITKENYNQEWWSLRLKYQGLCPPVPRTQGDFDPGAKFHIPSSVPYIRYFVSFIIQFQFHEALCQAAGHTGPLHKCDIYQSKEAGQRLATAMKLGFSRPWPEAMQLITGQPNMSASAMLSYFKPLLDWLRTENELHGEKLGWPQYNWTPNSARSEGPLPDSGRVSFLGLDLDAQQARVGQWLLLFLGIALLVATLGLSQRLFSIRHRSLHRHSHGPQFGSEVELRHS

[8] = molecular target: Macrophage metalloelastase (Homo sapiens, UniProt P39900); test: Inhibition of human macrophage elastase, matrix metalloprotease-12 (MMP-12).
Macrophage metalloelastase, sequence (P39900 whole entry): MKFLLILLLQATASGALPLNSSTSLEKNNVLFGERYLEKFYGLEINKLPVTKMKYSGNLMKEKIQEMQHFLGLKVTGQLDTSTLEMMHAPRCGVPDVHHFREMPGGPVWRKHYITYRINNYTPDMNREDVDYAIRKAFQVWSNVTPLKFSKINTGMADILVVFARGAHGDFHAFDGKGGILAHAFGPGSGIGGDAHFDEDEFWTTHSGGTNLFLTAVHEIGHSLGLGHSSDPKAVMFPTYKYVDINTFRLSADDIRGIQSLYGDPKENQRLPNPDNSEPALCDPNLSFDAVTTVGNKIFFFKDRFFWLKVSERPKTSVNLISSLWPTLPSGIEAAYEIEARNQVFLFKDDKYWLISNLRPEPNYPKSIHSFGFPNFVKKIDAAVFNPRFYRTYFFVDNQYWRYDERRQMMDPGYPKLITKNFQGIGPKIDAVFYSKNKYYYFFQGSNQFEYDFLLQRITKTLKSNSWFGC

[9] = molecular target: T2, Endothelin-converting enzyme 1 (Homo sapiens, UniProt P42892); test: Inhibition against endothelin-converting enzyme.
T2 sequence (P42892 whole entry): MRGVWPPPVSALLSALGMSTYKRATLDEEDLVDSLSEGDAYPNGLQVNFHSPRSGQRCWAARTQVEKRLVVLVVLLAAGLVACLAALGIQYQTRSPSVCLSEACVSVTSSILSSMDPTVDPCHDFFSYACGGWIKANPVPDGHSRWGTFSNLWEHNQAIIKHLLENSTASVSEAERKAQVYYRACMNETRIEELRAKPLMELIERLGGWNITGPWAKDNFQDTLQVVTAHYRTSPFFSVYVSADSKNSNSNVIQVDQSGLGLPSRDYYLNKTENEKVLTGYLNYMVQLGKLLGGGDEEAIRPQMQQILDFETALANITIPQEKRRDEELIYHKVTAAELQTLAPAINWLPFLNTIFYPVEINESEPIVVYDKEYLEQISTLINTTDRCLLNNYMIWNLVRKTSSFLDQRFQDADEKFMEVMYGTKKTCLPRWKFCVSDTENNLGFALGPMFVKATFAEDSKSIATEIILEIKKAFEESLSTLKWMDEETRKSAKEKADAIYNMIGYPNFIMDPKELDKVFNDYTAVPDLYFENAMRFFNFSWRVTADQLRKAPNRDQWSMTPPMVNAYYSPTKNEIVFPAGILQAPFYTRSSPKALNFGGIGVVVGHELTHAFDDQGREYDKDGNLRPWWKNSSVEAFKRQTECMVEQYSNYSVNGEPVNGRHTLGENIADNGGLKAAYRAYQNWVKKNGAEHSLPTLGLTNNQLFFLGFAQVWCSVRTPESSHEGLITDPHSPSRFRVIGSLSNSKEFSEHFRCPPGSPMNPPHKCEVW

Compound	MIC [1] [µg/mL]	MIC [2] [µg/mL]	MIC [3] [µg/mL]	IC50 [4] [µM]	IC50 [5] [µM]	IC50 [6] [µM]	IC50 [7] [µM]	IC50 [8] [µM]	IC50 [9] [µM]
O=C(CN1Cc2c(Cl)cccc2N(CCCc2ccccc2)S1(=O)=O)NO	> 64	32 (≈ 78.1 µM)	8 (≈ 19.5 µM)	–	–	–	–	–	–
O=C(CN1Cc2ccccc2NS1(=O)=O)NO	> 64	> 64	> 64	0.76	–	–	–	–	–
O=C(CN1Cc2c(Br)cccc2NC1=O)NO	32 (≈ 107 µM)	16 (≈ 53.3 µM)	4 (≈ 13.3 µM)	0.049	–	–	–	–	–
O=C(CN1Cc2c(Cl)cccc2NC1=O)NO	16 (≈ 62.6 µM)	8 (≈ 31.3 µM)	2 (≈ 7.82 µM)	0.31	0.46	> 100	90	> 100	> 10
O=C(CN1Cc2c(Cl)cccc2NS1(=O)=O)NO	> 64	16 (≈ 54.8 µM)	8 (≈ 27.4 µM)	0.12	> 0.5	> 100	> 100	> 100	> 10
O=C(CN1Cc2c(Cl)cccc2N(Cc2ccccc2)S1(=O)=O)NO	64 (≈ 168 µM)	32 (≈ 83.8 µM)	8 (≈ 21 µM)	–	–	–	–	–	–
O=C(CN1Cc2c(F)cccc2NS1(=O)=O)NO	> 64	> 64	> 64	0.87	–	–	–	–	–
O=C(CN1Cc2c(cccc2C(F)(F)F)NS1(=O)=O)NO	> 64	32 (≈ 98.4 µM)	8 (≈ 24.6 µM)	0.13	–	–	–	–	–
NNC(=O)CN1Cc2c(Cl)cccc2NC1=O	50 (≈ 196 µM)	–	–	27	–	–	–	–	–
O=C(CN1Cc2c(Br)cccc2NS1(=O)=O)NO	32 (≈ 95.2 µM)	> 64	4 (≈ 11.9 µM)	0.098	–	–	–	–	–
CCCCN1c2cccc(Cl)c2CN(CC(=O)NO)S1(=O)=O	> 64	64 (≈ 184 µM)	2 (≈ 5.75 µM)	0.59	–	–	–	–	–
O=C(CN1Cc2c(F)cccc2NC1=O)NO	> 64	64 (≈ 268 µM)	16 (≈ 66.9 µM)	0.87	–	–	–	–	–
O=C(CN1Cc2c(Cl)cccc2N(CC2CC2)S1(=O)=O)NO	> 64	64 (≈ 185 µM)	4 (≈ 11.6 µM)	0.11	–	–	–	–	–
O=C(CN1Cc2c(cccc2C(F)(F)F)NC1=O)NO	64 (≈ 221 µM)	64 (≈ 221 µM)	8 (≈ 27.7 µM)	0.23	–	–	–	–	–
O=C(CN1Cc2c(Br)cccc2N(CC2CC2)S1(=O)=O)NO	64 (≈ 164 µM)	64 (≈ 164 µM)	1 (≈ 2.56 µM)	–	–	–	–	–	–
O=C(CN1Cc2ccccc2NC1=O)NO	> 64	> 64	> 64	–	–	–	–	–	–

— ChEMBL document CHEMBL1134493, “2-(2-Oxo-1,4-dihydro-2H-quinazolin-3-yl)- and 2-(2,2-dioxo-1,4-dihydro-2H-2lambda6-benzo[1,2,6]thiadiazin-3-yl)-N-hydroxy-acetamides as potent and selective peptide deformylase inhibitors” (J Med Chem, 2001)
